Screening results: PubChem, The Scripps Research Institute Molecular Screening Center
V1aR counter – agonists of human V1a receptor, primary screen, counter-screen for OXTR agonist project, fluorescence, CHO-V1R cells. AID 2797, 2010. Fluo-8 calcium fluorescence, agonist mode; 0% DMSO, 100% 3 nM vasopressin. actives 0.25% (n = 320,000). activation, % at 3 µM;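 active means activation above the mean activation of all tested compounds plus 3 SD, per screening run, cut at about 20% in these data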;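 further: signal is peak over basal fluorescence ratio across a 100 second FLIPR read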
Target sequence (P37288 whole entry, looked up): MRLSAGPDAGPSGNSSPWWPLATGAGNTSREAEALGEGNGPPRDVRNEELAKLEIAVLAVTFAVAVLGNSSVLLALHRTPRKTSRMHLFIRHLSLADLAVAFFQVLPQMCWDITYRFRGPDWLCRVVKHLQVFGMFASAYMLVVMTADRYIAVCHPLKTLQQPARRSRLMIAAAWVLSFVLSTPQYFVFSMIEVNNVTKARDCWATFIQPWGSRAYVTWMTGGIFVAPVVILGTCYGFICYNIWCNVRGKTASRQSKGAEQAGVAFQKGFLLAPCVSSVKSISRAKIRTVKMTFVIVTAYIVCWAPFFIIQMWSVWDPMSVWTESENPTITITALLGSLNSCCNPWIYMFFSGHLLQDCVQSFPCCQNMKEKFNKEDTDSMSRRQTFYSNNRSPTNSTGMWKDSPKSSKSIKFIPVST
OXTR potentiate – human OXTR potentiators, primary screen, fluorescence, CHO-OTR cells, Fluo-8 calcium. actives 0.061% (n = 320,000). Fluo-8 calcium fluorescence, potentiator mode; 0% = oxytocin EC15, 100% = EC100. Oxytocin receptor (Homo sapiens), P30559. activation, % at 3 µM;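 active means activation above that plate's cutoff, the mean activation of tested compounds plus 3 SD, cut at about 6.6% in these data, passing the limit was not always enough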;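 further: 100% uses oxytocin at 75 nM as the full agonist control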
Target sequence (P30559 whole entry, looked up): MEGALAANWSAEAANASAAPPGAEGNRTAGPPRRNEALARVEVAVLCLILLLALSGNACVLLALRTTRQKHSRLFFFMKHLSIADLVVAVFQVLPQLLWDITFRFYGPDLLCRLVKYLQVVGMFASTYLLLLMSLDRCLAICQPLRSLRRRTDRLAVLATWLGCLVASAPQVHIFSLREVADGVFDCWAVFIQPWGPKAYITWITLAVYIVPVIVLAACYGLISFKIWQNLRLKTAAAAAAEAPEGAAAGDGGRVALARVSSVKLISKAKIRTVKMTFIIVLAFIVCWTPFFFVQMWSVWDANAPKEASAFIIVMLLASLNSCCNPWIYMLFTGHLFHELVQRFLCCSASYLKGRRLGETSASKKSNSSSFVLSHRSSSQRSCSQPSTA
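Measured by – Fluo-8 calcium dye fluorescence · Test system – human OTR in CHO cells · Dosing – one concentration, 3.0 µM compound · Controls – EC15 oxytocin alone as 0%, 75 nM oxytocin as 100% · Evaluation – normalized max/min fluorescence ratio, % activation · Timing – 6 min pre-incubation, 100 s read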
OXTR ag – human OXTR agonists, primary screen, fluorescence, CHO-OTR cells, Fluo-8 calcium; Fluo-8 calcium fluorescence; normalized: DMSO 0%, oxytocin 100%; actives 0.32% (n = 320,000); activation, % at 3 µM;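 active means activation above the mean of all tested compounds plus 3 SD, cutoff set per screening run, cut at about 20% in these data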;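 further: peak over basal fluorescence ratio from a 100 s FLIPR kinetic read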
TAAR1 antagonist – human TAAR1 antagonists, primary screen, Fluo-8 calcium fluorescence, CHO RD-HGA16 cells. Trace amine-associated receptor 1 (Homo sapiens), Q96RJ0. antagonist. inhibition, % at 3 µM. actives 1.5% (n = 360,000);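 active means inhibition above a per-plate cutoff, the mean inhibition of test compounds on that plate plus 3 SD, cut at about 49% in these data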;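 further: 0% = DMSO plus EC80 beta-PEA response and 100% = DMSO alone without agonist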
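Test system: hTAAR1-expressing CHO RD-HGA16 cells, Gα16-coupled; Probe or stimulus: EC80 β-phenethylamine stimulus; Compound dosing: single nominal final test compound concentration of 3 µM; Timing: 140 s kinetic read after compound, 140 s after agonist; Signal: Fluo-8 calcium-sensitive fluorescence; Measure: % inhibition of agonist calcium response; Controls: DMSO and EC80 PEA controls.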
TAAR1 ag – human TAAR1 agonists, primary screen, Fluo-8 calcium fluorescence, CHO RD-HGA16 cells; Trace amine-associated receptor 1 (Homo sapiens), Q96RJ0; vehicle wells 0%, saturating PEA agonist 100%; activation, % at 3 µM; actives 0.99% (n = 360,000); AID 624467, 2012;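 active means activation above the mean activation of all test compounds in the run plus 3 SD, cut at about 38% in these data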
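Assay system: CHO-derived RD-HGA16 cells with stable Gα16 and human TAAR1; timing: 17-24 h seeding, 75 min 37 °C dye, 30 min RT; read-out: % activation from peak over basal fluorescence ratio, DMSO-to-PEA scaled; measured by: kinetic Fluo-8 calcium fluorescence; benchmarks: low control DMSO, high control PEA (EC100); doses: 3 µM single concentration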
TAAR1 ag conf – human TAAR1 agonists, retest of hits, confirmation, Fluo-8 calcium fluorescence, CHO RD-HGA16 cells | activation, % at 3 µM | scaled: DMSO 0%, maximal phenethylamine 100% | AID 651783, 2012 | actives 82% (n = 2,400) | shares compounds with TAAR1 ag;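 active means activation above a cutoff set at the run's mean compound activation plus 3 SD, cut at about 39% in these data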
Ga16 nonsel ag – nonselective calcium mobilization agonists, CHO-Ga16 cells, counter-screen for hTAAR1 agonist project, cell-based, fluorescence, CHO-Ga16 parental line; shares compounds with TAAR1 ag; Fluo-8 calcium fluorescence; normalized to maximal ATP response, DMSO zero; activation, % at 3 µM; actives 50% (n = 2,400); AID 651787, 2012;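 active means activation above the run cutoff, the mean activation over all tested wells plus 3 SD, cut at about 12% in these data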;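 further: 0% = DMSO wells and 100% = maximal ATP response on the peak over basal ratio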
TAAR1 desens – TAAR1 desensitization by agonist hits, confirmation, counter-screen for TAAR1 agonist project, cell-based, fluorescence, tachyphylaxis. CHO RD-HGA16 hTAAR1, Fluo-8 calcium, beta-PEA response inhibition. inhibition, % at 3 µM. actives 46% (n = 2,400). shares compounds with TAAR1 ag. AID 651951, 2012;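 active means inhibition above the run cutoff, the mean inhibition of all test compounds plus 3 SD, cut at about 49% in these data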;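 further: beta-PEA stimulus applied at its EC80; loss of beta-PEA calcium signal after compound pretreatment read as receptor desensitization; 0% = DMSO with beta-PEA at EC80 and 100% = DMSO alone without agonist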
Ga16 antag count – inhibition of ATP-evoked calcium response in CHO-Ga16 cells, counter-screen for TAAR1 agonist project, cell-based, fluorescence. CHO-Ga16 ATP-induced calcium, Fluo-8 fluorescence. actives 39% (n = 2,400). inhibition, % at 3 µM. shares compounds with TAAR1 ag;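 active means inhibition above the plate's mean compound inhibition plus 3 SD, computed per plate, cut at about 22% in these data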;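 further: 0% = EC80 ATP with DMSO and 100% = DMSO wells without ATP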
* hit, by the source's call; x = no result given. This is a sample that favours compounds with a hit; in the whole collection about 2.3% have one here.

SMILES | V1aR counter | OXTR potentiate | OXTR ag | TAAR1 antagonist | TAAR1 ag | TAAR1 ag conf | Ga16 nonsel ag | TAAR1 desens | Ga16 antag count
COc1ccc(CNC(=O)[C@@H]2CC=C[C@@H]3CCN(Cc4ccc(Cl)c(Cl)c4)C(=O)[C@@H]32)cc1 | 0.1 | -10.2 | -1.6 | 16.9 | 8.9 | x | x | x | x
O=C(CCCN=C1NS(=O)(=O)c2ccccc21)OCC(=O)c1ccc(F)cc1 | 23.1* | -8.8 | 20.3* | 30.5 | 67.3* | 85.8* | 33.2* | 33.5 | 29.6*
CCOc1ccc(NC2CCCCC2NS(=O)(=O)c2ccccc2)cc1 (centres undefined) | -0.9 | -1.8 | -1.1 | -33.3 | 2.3 | x | x | x | x
CC(CCc1ccccc1)NC(=O)Cc1ccccc1 (centres undefined) | -1.1 | 1.6 | -1.4 | -1.1 | 11.3 | x | x | x | x
C(=NOCCc1ccccc1)c1cccnc1 | x | x | x | x | x | x | 0.2 | x | 6.2
Cc1cc2c(cc(C(=O)OCC(=O)NC3CCCCC3)n2C)o1 | x | x | x | 51.5* | 66.5* | 23.3 | 33.9* | 52.0* | 41.9*
O=S1(=O)CCN(C2CCCCCCC2)CC1 | x | x | x | 5.0 | 1.1 | x | x | x | x
COc1ccc(C(C#N)c2nc3ccccc3nc2Cl)cc1 (centres undefined) | x | x | x | -3.4 | 1.3 | x | x | x | x
Cc1ccccc1CCN(C(=O)c1csnn1)C(C(=O)NC1CCCC1)c1ccco1 (centres undefined) | -1.5 | -1.5 | -1.0 | 1.5 | 46.2* | 70.0* | 2.2 | 30.5 | 13.6
COc1ccc(NC(=O)N2CCc3ccccc3C2)c(OC)c1 | -0.2 | 1.3 | 0.4 | 19.5 | 44.0* | 47.7* | -0.3 | -10.1 | -4.0
Cc1ccc(NC2=NCC(=O)N2CCc2ccccc2)cc1C | 0.6 | -7.9 | -0.4 | -2.7 | 47.3* | 58.9* | 6.9 | 25.9 | 9.8
CCc1cc2c(NCc3ccccc3)nc(C)nc2s1 | 4.8 | -12.4 | 1.4 | -7.3 | 1.1 | x | x | x | x
Cc1nc(NCCc2ccccc2)c2nnn(Cc3ccccc3)c2n1 | -0.3 | -4.4 | -2.5 | 44.7 | 51.2* | 76.6* | 15.0* | 45.1 | 2.3
N#C/C(=C\c1coc2ccc(O)cc2c1=O)C(=O)Nc1nc2ccccc2s1 | 308.1* | -13.3 | 256.5* | 104.4* | 480.0* | 315.5* | 295.2* | 101.5* | 94.7*
O=C(c1nc2ncccn2n1)N1CCc2ccccc2C1 | -0.1 | 5.4 | 1.5 | 20.6 | 51.2* | 71.2* | 0.3 | 27.8 | 6.1
COc1cc(/C=C2/S/C(=N/S(=O)(=O)c3ccccc3)NC2=O)c([N+](=O)[O-])cc1OC | -0.3 | -12.6 | -0.7 | -4.3 | -0.3 | x | x | x | x
COc1ccc([C@H]2CN(CCc3ccccc3)C(=O)[C@@H]2CC(=O)Nc2ccccc2)cc1 | x | x | x | 20.6 | 50.4* | 34.9 | 5.5 | 9.8 | 12.7
Cc1ccc(N2C(=O)C(CC(=O)Nc3cccc(F)c3)N(C3CC3)C2=O)cc1 (centres undefined) | 1.1 | 1.3 | 1.4 | 6.9 | 1.0 | x | x | x | x
O=c1cc(CSc2nnnn2-c2ccccc2)nc(Nc2ccc(F)cc2)[nH]1 | 0.4 | -16.1 | -1.2 | 31.6 | 66.5* | 97.2* | 5.2 | 67.1* | 25.6*
Cc1noc(C)c1COC(=O)c1cccc(S(=O)(=O)N2CCOCC2)c1 | 1.6 | 0.3 | 2.1 | 16.2 | 48.4* | 3.3 | 1.2 | -0.6 | 7.7
COc1ccc(C2C(C(=O)c3ccco3)=C(O)C(=O)N2c2nnc(C)s2)cc1 (centres undefined) | 3.8 | 3.0 | 2.6 | -23.4 | 2.0 | x | x | x | x
COc1cccc(CC(=O)Nc2nc(-c3cc(OC)ccc3OC)cs2)c1 | -0.8 | -6.6 | -2.1 | 12.7 | 0.6 | x | x | x | x
O=C(O)c1ccc(-c2nc(-c3ccccc3Cl)cs2)cc1 | 3.7 | -15.3 | 18.5 | 11.5 | 49.3* | 18.1 | 19.4* | 20.8 | 14.2
CC1CCCN(CCC(=O)c2ccccc2)C1 (centres undefined) | x | x | x | 25.3 | 71.9* | 85.2* | 4.2 | 39.5 | 4.9
Cn1cccc1C1CCCN1CC(=O)Nc1c(Cl)cc(Cl)cc1Cl (centres undefined) | 0.5 | 9.4 | -1.8 | 0.4 | -0.7 | x | x | x | x
SMILES | V1aR counter | OXTR potentiate | OXTR ag | TAAR1 antagonist | TAAR1 ag | TAAR1 ag conf | Ga16 nonsel ag | TAAR1 desens | Ga16 antag count
Nc1nc(SCC(=O)N2CCc3ccccc3C2)[nH]c(=O)c1-c1ccccc1 | -1.0 | 0.1 | 0.4 | 89.6* | 92.0* | 106.6* | 22.3* | 95.3* | -3.5
CCOc1ccc(/C=C/C(=O)Nc2ccccc2C(F)(F)F)cc1 | -0.9 | -3.7 | 0.9 | -20.0 | -1.3 | x | x | x | x
Cc1cc(C(=O)OC(C)C(=O)Nc2nc(-c3ccccc3)cs2)c(C)o1 (centres undefined) | 8.3 | -4.8 | -1.2 | -3.2 | -2.0 | x | x | x | x
CC1CCCC(NC(=O)COC(=O)COc2cccc(F)c2)C1C (centres undefined) | 0.0 | -4.2 | 0.1 | -2.9 | 4.3 | x | x | x | x
NC(Cc1ccc(F)cc1)c1csc(Nc2cc(Oc3ccccc3)ncn2)n1 (centres undefined) | x | x | x | 44.4 | 71.2* | 85.4* | 36.0* | 61.4* | 43.2*
COc1ccc(S(=O)(=O)N2CCC(C(=O)N3CCc4ccccc4C3)CC2)cc1C | 1.7 | -7.6 | 1.9 | 9.2 | 52.1* | 76.5* | 0.7 | 19.7 | 10.7
CC(C)Cn1c2c(c(=O)[nH]c1=O)C(C(F)(F)F)(C(F)(F)F)N=C(CCC1CCCCC1)N2 | 10.8 | -6.6 | 0.5 | 7.4 | 23.0 | x | x | x | x
CN(C)CCNc1ncnc2c1ncn2[C@H]1CN(CCc2ccccc2)C[C@@H](CO)O1 | x | x | x | -16.5 | 57.6* | 47.9* | -0.7 | 6.8 | 4.3
C[C@@H]1CN(S(=O)(=O)C(C)(C)C)[C@@H](CCO)/C1=C\CCO | x | x | x | -11.2 | 3.1 | x | x | x | x
Cc1cc(C(F)F)n2ncc(C(=O)NCCc3ccc(Cl)cc3)c2n1 | -0.5 | -5.2 | -0.8 | 2.1 | 10.2 | x | x | x | x
